Laboratory results: ChEMBL document CHEMBL4364248, “Discovery of 1,2,4-oxadiazole-Containing hydroxamic acid derivatives as histone deacetylase inhibitors potential application in cancer therapy” (Eur J Med Chem, 2019)
Calls of active or inactive are those of the source. No cut-off for these calls is given here.

Key:
Histone deacetylase 2 = Histone deacetylase 2 (Homo sapiens, UniProt Q92769); assay: Inhibition of recombinant full length human HDAC2 expressed in sf9 insect cells using Ac-peptide-AMC as substrate after 1 hr by fluorescence assay; type: cell-based
[1] = molecular target: Histone deacetylase 3/Nuclear receptor corepressor 2 (HDAC3/NCoR2) (Homo sapiens, UniProt O15379); assay: Inhibition of human recombinant full length C-terminal His-tagged HDAC3 (1 to 428 residues)/N-terminal GST-tagged NCOR2 (395 to 489 residues) expressed in Sf9 cells using Ac-peptide-AMC as substrate after 1 hr by fluorescence assay
Histone deacetylase 4 = Histone deacetylase 4 (Homo sapiens, UniProt P56524); assay: Inhibition of recombinant full length human HDAC4 expressed in sf9 insect cells using Ac-peptide-AMC as substrate after 1 hr by fluorescence assay
Histone deacetylase 9 = Histone deacetylase 9 (Homo sapiens, UniProt Q9UKV0); assay: Inhibition of recombinant C-terminal His-tagged human HDAC9 (604 to 1066 residues) expressed in baculovirus infected Sf9 cells using Ac-peptide-AMC as substrate after 1 hr by fluorescence assay
[2] = molecular target: Polyamine deacetylase HDAC10 (Homo sapiens, UniProt Q969S8); assay: Inhibition of recombinant N-terminal FLAG-tagged human HDAC10 (2 to 631 residues) expressed in baculovirus infected Sf9 cells using Ac-peptide-AMC as substrate after 1 hr by fluorescence assay
A2780S = assay: Antiproliferative activity against human A2780S cells after 72 hrs by MTT assay; type: functional, cell-based
MCF7 = assay: Antiproliferative activity against human MCF7 cells after 72 hrs by MTT assay; type: functional, cell-based; conditions: MCF7, 72 h
MM1.S = assay: Antiproliferative activity against human MM1S cells after 72 hrs by MTT assay; type: functional, cell-based
Ramos = assay: Antiproliferative activity against human Ramos cells after 72 hrs by MTT assay; type: functional, cell-based
Leukemia cell = assay: Antiproliferative activity against human AML patient derived primary leukemia cells after 72 hrs by MTT assay; type: functional, cell-based
[3] = molecular target: Histone deacetylase 1/2/3 (Homo sapiens) (UniProt Q13547+O15379+Q92769); assay: Inhibition of HDAC1/2/3 in human MM1S cells assessed as upregulation of H3 acetylation at 40 nM after 6 hrs by Western blot analysis; type: cell-based
JeKo-1 [4] = assay: Cell cycle arrest in human JeKo1 cells assessed as accumulation at S phase at 10 nM after 24 hrs by propidium iodide staining based flow cytometric analysis (reference value: 26.13 %); type: functional
JeKo-1 [5] = assay: Cell cycle arrest in human JeKo1 cells assessed as accumulation at G1 phase at 1000 nM after 24 hrs by propidium iodide staining based flow cytometric analysis (reference value: 63.16 %); type: functional
JeKo-1 [6] = assay: Cell cycle arrest in human JeKo1 cells assessed as accumulation at S phase at 1000 nM after 24 hrs by propidium iodide staining based flow cytometric analysis (reference value: 26.13 %); type: functional
JeKo-1 [7] = assay: Cell cycle arrest in human JeKo1 cells assessed as accumulation at G2/M phase at 1000 nM after 24 hrs by propidium iodide staining based flow cytometric analysis (reference value: 10.71 %); type: functional
JeKo-1 [8] = assay: Induction of apoptosis in human JeKo1 cells assessed as necrotic cells at 10 nM after 48 hrs by annexin V-FITC/propidium iodide staining-based flow cytometric method (reference value: 2.03 %); type: functional
Summary of the method: (§1)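 Jeko-1 cells were grown in RPMI-1640 with 10% FBS at 37 °C under 5% CO2. They were exposed to 0, 10, 100 or 1000 nM for 48 h, then apoptosis induction was analysed.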

JeKo-1 [9] = assay: Induction of apoptosis in human JeKo1 cells assessed as early apoptotic cells at 100 nM after 48 hrs by annexin V-FITC/propidium iodide staining-based flow cytometric method (reference value: 3.34 %); type: functional; summary of the method: as §1
JeKo-1 [10] = assay: Induction of apoptosis in human JeKo1 cells assessed as late apoptotic cells at 1000 nM after 48 hrs by annexin V-FITC/propidium iodide staining-based flow cytometric method (reference value: 3.07 %); type: functional; summary of the method: as §1
JeKo-1 [11] = assay: Induction of cell cycle arrest in human JeKo1 cells assessed as accumulation at G1 phase after 24 hrs by propidium iodide staining-based flow cytometric method; type: functional
JeKo-1 [12] = assay: Induction of apoptosis in human JeKo1 cells after 48 hrs by annexin V-FITC/propidium iodide staining-based flow cytometric method; type: functional, cell-based; summary of the method: as §1
[13] = Clearance in Sprague-Dawley rat at 5 mg/kg, iv measured upto 24 hrs by LC-MS/MS analysis; type: ADME, organism-based; conditions: in vivo
Summary of the method: (§2)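 SD rats (200-250 g), six per time point, given 5 mg/kg as a tail-vein bolus or orally. Blood was taken by cardiac puncture before dosing and at 5, 15, 30, 45 min and 1, 2, 4, 6, 8, 10, 12 and 24 h. Plasma was spun at 4000 g for 15 min at 4 °C and stored at -80 °C. Analysis was LC-MS/MS with multiple-reaction monitoring, followed by noncompartmental analysis.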

[14] = Volume of distribution at steady state in Sprague-Dawley rat at 5 mg/kg, iv measured upto 24 hrs by LC-MS/MS analysis; type: ADME, organism-based; conditions: in vivo, read-out: Vdss; summary of the method: as §2
[15] = Cmax in Sprague-Dawley rat at 5 mg/kg, po measured upto 24 hrs by LC-MS/MS analysis; type: ADME, organism-based; parameters: dose 5 mg/kg, route oral; conditions: in vivo; summary of the method: as §2
Daudi = assay: Antitumour activity against human Daudi cells xenografted in NOD/SCID mouse assessed as reduction in tumour growth at 20 mg/kg, po treated on day 1,3 and 5 per week and measured for every 2 days; type: functional; conditions: read-out: TGI
Summary of the method: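 Daudi cells (107 in 100 µL serum-free RPMI 1640) were injected s.c. into the right flank of 5–6 week female NOD/SCID mice. At 100–200 mm3, mice were randomized six per group. Dosing was 10 mg/kg i.v. or 20 mg/kg p.o. in 8% HP-β-CD on days 1, 3 and 5 each week. Tumors were measured by caliper every 2 days, with TV = length × width² × 0.5.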

[16] = Toxicity in NOD/SCID mouse xenografted with human Daudi cells assessed as abnormal behavior at 20 mg/kg, po treated on day 1,3 and 5 per week and measured for every 2 days; type: organism-based; conditions: in vivo, 48 h
Summary of the method: (§3)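 Female NOD/SCID mice (5–6 weeks) bearing s.c. Daudi xenografts, six per group. Dosing was 10 mg/kg i.v. or 20 mg/kg p.o. in 8% HP-β-CD on days 1, 3 and 5 weekly. Behaviour was observed, and organ tissues were collected at sacrifice for H&E staining.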

[17] = Toxicity in NOD/SCID mouse xenografted with human Daudi cells at 20 mg/kg, po treated on day 1,3 and 5 per week and measured for every 2 days; type: organism-based; conditions: in vivo, 48 h; summary of the method: as §3
[18] = Toxicity in NOD/SCID mouse xenografted with human Daudi cells assessed as organ damage at 20 mg/kg, po treated on day 1,3 and 5 per week and measured for every 2 days by H and E staining based assay; type: organism-based; conditions: in vivo, 48 h; summary of the method: as §3

Chain of Histone deacetylase 2 (Q92769 whole entry, the tested form may be a part): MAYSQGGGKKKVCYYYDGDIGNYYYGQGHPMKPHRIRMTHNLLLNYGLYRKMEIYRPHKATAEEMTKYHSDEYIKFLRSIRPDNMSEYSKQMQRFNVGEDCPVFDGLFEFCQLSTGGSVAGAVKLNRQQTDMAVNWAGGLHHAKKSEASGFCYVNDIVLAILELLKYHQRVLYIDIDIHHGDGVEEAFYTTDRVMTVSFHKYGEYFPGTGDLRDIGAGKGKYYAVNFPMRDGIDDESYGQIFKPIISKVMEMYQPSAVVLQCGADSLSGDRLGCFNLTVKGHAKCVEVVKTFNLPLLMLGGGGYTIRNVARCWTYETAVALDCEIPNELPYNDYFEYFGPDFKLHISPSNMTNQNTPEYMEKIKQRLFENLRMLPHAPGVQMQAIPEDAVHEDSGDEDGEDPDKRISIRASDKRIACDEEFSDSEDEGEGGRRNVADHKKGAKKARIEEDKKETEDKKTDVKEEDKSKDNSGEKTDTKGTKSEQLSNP
Chain of Histone deacetylase 9 (Q9UKV0 whole entry, the tested form may be a part): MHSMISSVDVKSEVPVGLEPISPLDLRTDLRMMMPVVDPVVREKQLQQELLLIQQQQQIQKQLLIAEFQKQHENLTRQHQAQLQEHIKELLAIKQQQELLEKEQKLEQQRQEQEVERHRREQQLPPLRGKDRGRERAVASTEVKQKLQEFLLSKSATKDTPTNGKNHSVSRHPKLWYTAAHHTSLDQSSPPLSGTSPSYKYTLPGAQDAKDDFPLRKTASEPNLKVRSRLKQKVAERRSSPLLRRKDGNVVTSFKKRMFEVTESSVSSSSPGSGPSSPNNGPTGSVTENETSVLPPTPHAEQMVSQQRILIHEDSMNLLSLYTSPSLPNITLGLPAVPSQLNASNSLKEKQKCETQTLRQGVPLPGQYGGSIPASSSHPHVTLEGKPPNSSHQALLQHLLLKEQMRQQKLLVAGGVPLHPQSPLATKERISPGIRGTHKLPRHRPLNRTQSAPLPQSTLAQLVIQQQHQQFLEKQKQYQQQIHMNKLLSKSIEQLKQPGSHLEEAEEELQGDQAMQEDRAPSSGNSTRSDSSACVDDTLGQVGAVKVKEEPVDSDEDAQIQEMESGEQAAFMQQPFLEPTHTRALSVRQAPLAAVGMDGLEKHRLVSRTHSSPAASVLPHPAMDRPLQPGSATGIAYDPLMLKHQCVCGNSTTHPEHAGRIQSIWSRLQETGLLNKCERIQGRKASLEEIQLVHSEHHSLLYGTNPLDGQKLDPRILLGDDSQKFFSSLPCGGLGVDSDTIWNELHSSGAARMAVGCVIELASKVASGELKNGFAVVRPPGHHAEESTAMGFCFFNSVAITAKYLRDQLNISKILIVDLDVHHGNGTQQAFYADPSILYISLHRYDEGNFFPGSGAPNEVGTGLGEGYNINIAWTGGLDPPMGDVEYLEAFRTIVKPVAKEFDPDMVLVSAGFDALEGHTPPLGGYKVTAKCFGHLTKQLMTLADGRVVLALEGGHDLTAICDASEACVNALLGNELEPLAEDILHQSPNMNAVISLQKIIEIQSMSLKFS
Chain of Histone deacetylase 3/Nuclear receptor corepressor 2 (HDAC3/NCoR2) (O15379 whole entry, the tested form may be a part): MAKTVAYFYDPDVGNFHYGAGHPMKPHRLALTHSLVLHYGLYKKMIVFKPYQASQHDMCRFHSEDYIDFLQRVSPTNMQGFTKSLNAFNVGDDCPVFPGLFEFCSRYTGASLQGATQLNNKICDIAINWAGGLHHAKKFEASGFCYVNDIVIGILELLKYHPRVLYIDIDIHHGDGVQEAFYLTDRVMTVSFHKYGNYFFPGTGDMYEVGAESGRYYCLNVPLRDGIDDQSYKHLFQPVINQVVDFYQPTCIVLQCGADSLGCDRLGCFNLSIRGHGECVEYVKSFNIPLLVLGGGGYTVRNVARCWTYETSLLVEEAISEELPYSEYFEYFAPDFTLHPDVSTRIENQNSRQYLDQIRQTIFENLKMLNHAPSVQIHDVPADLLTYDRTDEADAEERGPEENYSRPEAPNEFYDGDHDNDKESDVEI
Chain of Histone deacetylase 3/Nuclear receptor corepressor 2 (HDAC3/NCoR2) (Q9Y618 whole entry, further chain, the tested form may be a part): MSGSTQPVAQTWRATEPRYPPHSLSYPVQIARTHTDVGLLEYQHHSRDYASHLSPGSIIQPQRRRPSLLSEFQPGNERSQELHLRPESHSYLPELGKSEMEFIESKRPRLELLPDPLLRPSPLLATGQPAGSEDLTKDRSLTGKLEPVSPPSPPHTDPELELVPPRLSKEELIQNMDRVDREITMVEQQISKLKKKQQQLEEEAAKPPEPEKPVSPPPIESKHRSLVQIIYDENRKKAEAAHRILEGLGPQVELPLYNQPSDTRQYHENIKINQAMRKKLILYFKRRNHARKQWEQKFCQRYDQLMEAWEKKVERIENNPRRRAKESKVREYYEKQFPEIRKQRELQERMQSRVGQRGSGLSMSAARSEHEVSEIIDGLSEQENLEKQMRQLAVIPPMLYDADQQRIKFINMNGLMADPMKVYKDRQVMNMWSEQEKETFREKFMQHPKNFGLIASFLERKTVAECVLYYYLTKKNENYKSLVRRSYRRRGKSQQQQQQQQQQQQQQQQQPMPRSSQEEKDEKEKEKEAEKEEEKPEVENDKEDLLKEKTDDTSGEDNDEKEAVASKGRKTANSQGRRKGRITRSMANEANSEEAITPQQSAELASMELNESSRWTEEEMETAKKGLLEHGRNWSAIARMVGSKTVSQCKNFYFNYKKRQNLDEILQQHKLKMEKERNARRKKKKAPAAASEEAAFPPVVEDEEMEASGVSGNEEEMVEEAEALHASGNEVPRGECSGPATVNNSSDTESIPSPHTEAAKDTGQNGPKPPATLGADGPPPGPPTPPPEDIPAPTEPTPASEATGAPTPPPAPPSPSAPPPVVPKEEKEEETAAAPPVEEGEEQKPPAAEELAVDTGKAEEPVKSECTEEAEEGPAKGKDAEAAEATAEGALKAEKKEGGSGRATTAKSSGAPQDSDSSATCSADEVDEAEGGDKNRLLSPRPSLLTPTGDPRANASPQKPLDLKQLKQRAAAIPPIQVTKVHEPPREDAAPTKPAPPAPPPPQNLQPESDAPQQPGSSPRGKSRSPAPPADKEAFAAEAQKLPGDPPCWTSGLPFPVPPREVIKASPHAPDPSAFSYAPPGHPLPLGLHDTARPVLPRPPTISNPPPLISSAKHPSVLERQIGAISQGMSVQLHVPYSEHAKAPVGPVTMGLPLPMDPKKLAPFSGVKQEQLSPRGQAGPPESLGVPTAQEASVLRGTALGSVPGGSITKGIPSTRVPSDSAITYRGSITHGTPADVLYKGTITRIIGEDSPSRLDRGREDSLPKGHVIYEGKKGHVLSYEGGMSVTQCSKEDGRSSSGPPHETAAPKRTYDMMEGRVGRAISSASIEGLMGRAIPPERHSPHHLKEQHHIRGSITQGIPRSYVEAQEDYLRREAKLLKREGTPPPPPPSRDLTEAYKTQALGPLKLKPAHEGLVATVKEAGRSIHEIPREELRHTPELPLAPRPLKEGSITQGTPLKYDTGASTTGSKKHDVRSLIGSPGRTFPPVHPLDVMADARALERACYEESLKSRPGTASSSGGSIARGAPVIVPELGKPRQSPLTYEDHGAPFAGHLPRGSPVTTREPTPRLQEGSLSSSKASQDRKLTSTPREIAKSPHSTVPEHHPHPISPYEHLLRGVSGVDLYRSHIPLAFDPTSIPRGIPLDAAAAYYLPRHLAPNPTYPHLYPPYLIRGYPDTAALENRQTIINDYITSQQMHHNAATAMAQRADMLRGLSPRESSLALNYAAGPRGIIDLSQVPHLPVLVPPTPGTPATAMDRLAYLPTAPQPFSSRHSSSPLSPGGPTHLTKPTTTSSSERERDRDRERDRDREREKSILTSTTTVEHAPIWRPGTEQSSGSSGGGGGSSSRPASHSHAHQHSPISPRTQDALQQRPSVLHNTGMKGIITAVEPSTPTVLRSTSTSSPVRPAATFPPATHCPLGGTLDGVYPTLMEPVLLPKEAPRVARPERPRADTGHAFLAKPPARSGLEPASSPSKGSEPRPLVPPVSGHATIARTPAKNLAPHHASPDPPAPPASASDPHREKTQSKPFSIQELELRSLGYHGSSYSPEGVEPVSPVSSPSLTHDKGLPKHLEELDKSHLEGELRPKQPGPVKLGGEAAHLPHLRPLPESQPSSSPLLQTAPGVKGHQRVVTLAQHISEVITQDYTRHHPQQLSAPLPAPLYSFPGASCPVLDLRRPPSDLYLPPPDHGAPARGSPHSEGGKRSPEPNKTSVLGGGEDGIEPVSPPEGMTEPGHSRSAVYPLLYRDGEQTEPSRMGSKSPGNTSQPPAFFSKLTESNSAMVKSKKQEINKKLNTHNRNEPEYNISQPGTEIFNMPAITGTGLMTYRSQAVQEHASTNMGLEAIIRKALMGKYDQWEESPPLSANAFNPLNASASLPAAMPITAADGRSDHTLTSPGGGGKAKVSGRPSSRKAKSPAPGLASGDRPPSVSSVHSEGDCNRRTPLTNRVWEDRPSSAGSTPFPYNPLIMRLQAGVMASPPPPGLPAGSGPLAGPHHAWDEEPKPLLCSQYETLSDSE
Chain of Polyamine deacetylase HDAC10 (Q969S8 whole entry, the tested form may be a part): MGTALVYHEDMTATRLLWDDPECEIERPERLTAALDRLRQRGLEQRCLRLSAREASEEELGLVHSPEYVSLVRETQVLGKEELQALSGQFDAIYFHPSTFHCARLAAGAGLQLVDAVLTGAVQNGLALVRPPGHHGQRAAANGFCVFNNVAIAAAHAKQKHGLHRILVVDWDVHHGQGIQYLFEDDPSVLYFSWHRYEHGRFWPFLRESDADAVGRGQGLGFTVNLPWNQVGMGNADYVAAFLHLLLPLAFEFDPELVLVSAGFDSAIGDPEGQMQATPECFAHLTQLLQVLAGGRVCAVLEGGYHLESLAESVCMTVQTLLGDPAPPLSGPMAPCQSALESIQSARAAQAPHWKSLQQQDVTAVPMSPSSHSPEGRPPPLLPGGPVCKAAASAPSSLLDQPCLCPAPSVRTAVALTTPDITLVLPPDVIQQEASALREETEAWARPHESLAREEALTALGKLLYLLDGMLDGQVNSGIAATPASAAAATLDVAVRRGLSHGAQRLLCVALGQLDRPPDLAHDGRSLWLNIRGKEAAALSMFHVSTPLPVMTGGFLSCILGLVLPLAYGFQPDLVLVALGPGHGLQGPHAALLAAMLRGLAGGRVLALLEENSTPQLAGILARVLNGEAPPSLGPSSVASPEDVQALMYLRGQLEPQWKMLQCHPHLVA

## Cc1ccc(CN2CCC(c3noc(CN(C)c4ncc(C(=O)NO)cn4)n3)CC2)cc1
Histone deacetylase 2
  IC50: 3.6 nM
[1]
  IC50: 3 nM
Histone deacetylase 4
  IC50: 473 nM
Histone deacetylase 9
  IC50: 441 nM
[2]
  IC50: 102 nM
A2780S
  IC50: 40 nM
MCF7
  IC50: 14.4 nM
MM1.S
  IC50: 9.8 nM
Ramos
  IC50: 17.8 nM
Leukemia cell
  IC50: 21.2 to 61.1 nM
[3]
  inhibition: Active
JeKo-1 [4]
  Activity: 24%
JeKo-1 [5]
  Activity: 82.86%
JeKo-1 [6]
  Activity: 12.82%
JeKo-1 [7]
  Activity: 4.32%
JeKo-1 [8]
  Activity: 0.39%
JeKo-1 [9]
  Activity: 28.3%
JeKo-1 [10]
  Activity: 30.4%
JeKo-1 [11]
  Activity: Dose-dependent effect
JeKo-1 [12]
  Activity: Dose-dependent effect
[13]
  clearance: 198 mL/min/kg
[14]
  Vd: 6.33 L/kg
[15]
  Cmax: 241 ng/mL
Daudi
  inhibition in vivo at 20 mg/kg: 53.8%
[16]
  Activity: Non-Toxic
[17]
  Activity: Non-Toxic
[18]
  Activity: Non-Toxic
